From PubChem BioAssay
Sampled rows, rich in hits. Any-hit rate of the full collection: about 3.5%.
RGS4 pot = potentiators or activators of RGS4 | HEK293 M3R/inducible RGS4, carbachol calcium flux Fluo4; hits give low values | B-score at 10 µM | hit rate 0.92% among 310,000 | AID 463111;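 active means B-score of the integrated calcium signal more than 4 SD below the library mean, with starting fluorescence not abnormally high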;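 further: negative B-score means reduced calcium response which marks RGS4 activation or potentiation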
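Reagent: ECmax carbachol challenge; Test system: M3R-expressing HEK293 line, RGS4 induced by doxycycline; Schedule: overnight RGS4 induction, 30 min dye load 37 °C, 20 min compound RT; Detection: calcium dye Fluo4 fluorescence; Read-out: Agonist-evoked peak-minus-minimum fluorescence over baseline, integrated ratio, B score.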
RGS4 block = human RGS4 inhibition; P49798; HEK293 M3R/RGS4 inducible, Fluo-4 calcium flux; hits give high values; triggered by carbachol at its EC20; B-score at 10 µM; hit rate 0.45% among 310,000; AID 463165;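 active means B-score, a plate-corrected calcium signal, over three deviations above library mean, with baseline fluorescence within five deviations of library mean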;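 further: RGS4 expression induced by doxycycline in cells with stable M3 receptor; B-score is computed from the integrated fluorescence ratio over baseline after carbachol; higher B-score means a larger calcium signal and so more RGS4 inhibition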
MrgX1 allo act = allosterically activates human MrgX1 receptor signaling; B-score at 10 µM; AID 588675; hit rate 0.63% among 310,000; MrgX1-HEK293, Fluo-4 calcium flux, FDSS; hits give high values;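 active means plate-corrected calcium response at least 3 library SD above typical, normal starting fluorescence, not activating the receptor alone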;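 further: compound read alongside a low EC10 to EC30 dose of BAM8-22 agonist; peak minus trough fluorescence over baseline measured at the second addition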
Target sequence (Q96LB2 whole entry, looked up): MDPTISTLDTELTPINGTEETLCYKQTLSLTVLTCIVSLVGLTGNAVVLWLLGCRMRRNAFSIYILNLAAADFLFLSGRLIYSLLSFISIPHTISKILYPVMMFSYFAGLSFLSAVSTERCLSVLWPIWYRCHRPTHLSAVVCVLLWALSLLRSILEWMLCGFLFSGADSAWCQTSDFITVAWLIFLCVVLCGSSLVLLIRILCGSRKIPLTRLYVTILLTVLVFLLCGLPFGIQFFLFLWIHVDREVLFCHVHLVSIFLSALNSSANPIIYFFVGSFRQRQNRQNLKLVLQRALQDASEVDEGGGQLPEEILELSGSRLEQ
MrgX1 antagonist = blocks BAM8-22 activation of human MrgX1 receptor; AID 588676; Q96LB2; MRGX1-HEK293 calcium flux, Fluo-4, BAM8-22 antagonism; hits give low values; B-score at 10 µM; hit rate 1.3% among 310,000;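 active means calcium-response B-score plate-corrected more than 3 library SD below zero, starting fluorescence within 5 deviations, no agonist response on first addition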;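 further: peak minus trough fluorescence over baseline after final BAM8-22 challenge near maximal dose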
MrgX1 agonist = activates human MrgX1 receptor signaling. hit rate 0.44% among 310,000. MrgX1-HEK293 cells, Fluo-4 calcium fluorescence, agonist mode; hits give high values. B-score at 10 µM. Q96LB2;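 active means calcium response B-score plate-corrected fluorescence ratio at least 3 library SD, with starting fluorescence B-score inside 5 SD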
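Material: MrgX1-expressing HEK293 cells; input: 15,000 cells per well; doses: test compound given as first of three sequential additions; schedule: overnight plating before 1 h dye loading; technique: Fluo-4 NW calcium-flux fluorescence, kinetic read; evaluation: baseline-normalised fluorescence change ratio, B-scored; control set: plate-wise positive and negative controls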
RGS4 act valid = RGS4 activation, validation assay | shares compounds with RGS4 pot | HEK293 M3R/RGS4 inducible, carbachol calcium flux Fluo4 | hit rate 89% among 1,100 | inhibition, % at 10 µM;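 active means inhibition above 3 SD of the buffer control wells, cut at about 41% in these data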;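 further: signal is the integrated peak-minus-minimum Fluo4 fluorescence over baseline ratio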
RGS4 act ctr = activity in cells without induced RGS4 expression. shares compounds with RGS4 pot. HEK293 M3R non-induced RGS4, Fluo4 calcium flux; after carbachol challenge at its EC90. inhibition, % at 10 µM. hit rate 82% among 1,100;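 active means inhibition exceeding 3 SD of buffer-only control wells, cut at about 26% in these data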;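 further: percent drop in integrated peak-minus-baseline over baseline Fluo4 ratio after carbachol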
* hit, by the source's call; i = inactive; · = not tested or not shown.

SMILES	RGS4 pot	RGS4 block	MrgX1 allo act	MrgX1 antagonist	MrgX1 agonist	RGS4 act valid	RGS4 act ctr
CC(c1cccs1)N(C)Cc1nc(CCc2ccccc2)no1 (stereo not given)	i	i	i	i	i	·	·
COc1ccc(-c2cc(OC)c3c(C)oc(C)c3c(=O)c2)cc1OC	i	i	i	i	i	·	·
CCN1CCN(CCCNC(=O)c2ccc3c(Cl)c4c(nc3c2)CCCC4)CC1	-8.6*	i	i	i	i	82*	50*
S=c1[nH]nc(-c2n[nH]c3c2CCC3)n1/N=C/C=C/c1ccco1	-9.1*	i	i	i	i	89*	58*
Cc1cc(OCC(=O)Nc2ccc(S(=O)(=O)N3CCN(C)CC3)cc2)ccc1Cl	-8.3*	i	i	i	i	0	0
O=C(Nc1cccc(Cl)c1N1CCOCC1)c1cccs1	i	i	i	i	i	·	·
Cn1c(=O)c2c(ncn2CCOc2ccc(F)cc2)n(C)c1=O	-8.9*	i	i	i	i	0	0
O=C(O)c1c2c(nc3ccccc13)/C(=C/c1ccccc1[N+](=O)[O-])CCC2	i	i	i	i	i	·	·
O=C1NC2CCc3nc4ccccc4c(=O)n3C2=Nc2ccccc21 (stereo not given)	-9.8*	i	i	i	i	0	0
Cc1ccccc1C1c2[nH]c3ccccc3c2CCN1CCCn1cccn1 (stereo not given)	-7.7*	i	i	i	i	93*	91*
COc1cc(C(=O)COC(=O)C2CCN(c3ccc(C(F)(F)F)cn3)CC2)ccc1OC(F)F	-8.7*	i	i	i	i	76*	84*
CCC(C)N1CCC(Oc2ccc(C(=O)NCc3ccccn3)cc2)CC1 (stereo not given)	i	i	i	i	i	·	·
CC(C)CC1CCCCC1OC(=O)CN1CCCCC1 (stereo not given)	-8.5*	i	i	i	i	86*	37*
COc1cccc(OCCn2cc(C(=O)c3ccco3)c3ccccc32)c1	-11*	i	i	i	i	90*	50*
CCOC(=O)CC1C(=O)NCCN1C(=O)COc1ccc(C(C)(C)C)cc1 (stereo not given)	i	i	i	i	i	·	·
CCOC(=O)C1(CCCc2ccccc2)CCN(C(=O)CCOC)CC1	i	i	i	i	i	·	·
COc1ccc(CN2CCc3ccc(NC(=O)CCc4ccccc4OC)cc3C2)c(O)c1	-9.3*	i	i	i	i	90*	71*
Cc1nn(C)c(C(=O)Nc2cccc(Nc3ccccc3)c2)c1[N+](=O)[O-]	i	i	i	i	i	·	·
O=C(c1cc(-c2cccc(Cl)c2)nc2ccccc12)N1CCN(c2ccccn2)CC1	-8.4*	i	i	i	i	56*	0
COc1ccc(/C=N/NC(=O)c2ccccc2OCc2ccccc2)c(OC)c1	-11*	i	i	i	i	94*	76*
COc1ccc(-c2cc(C(=O)N3CCN(c4ccccc4F)CC3)c3ccccc3n2)c(OC)c1	-8.4*	i	i	i	i	56*	0
O=C(Cc1ccc(Cl)cc1)Nc1ccc(C(=O)N2CCOCC2)cc1	i	i	i	i	i	·	·
C=CCN1C=C2C(=O)C(C)(OC(=O)c3ccco3)C(=O)C(C=C)=C2C=C1C1CC1 (stereo not given)	i	i	i	i	i	·	·
Nc1ccc2c(c1)C(=O)C(=O)c1ccccc1-2	-8.7*	i	i	i	i	68*	48*
CC1(C)CC(NC(=S)Nc2ccc([N+](=O)[O-])cc2)CC(C)(C)N1	i	i	i	i	i	·	·
CC(C)COc1cccc(C(=O)Nc2ccc(N3CCOCC3)cc2N2CCOCC2)c1	i	i	i	i	i	·	·
